Experimental data from ChEMBL document CHEMBL4765378, “Discovery of simplified benzazole fragments derived from the marine benzosceptrin B as necroptosis inhibitors involving the receptor interacting protein Kinase-1” (Eur J Med Chem, 2020).
The source made the active and inactive calls. The calls are words filed in the database; no cut-off is given here. Where a SMILES comes first, the peptide text is derived from it. The star is where a group is joined. Cbz = O=C(OCc1ccccc1)*; CH2F = FC*

Test system: not listed separately
Assay: Cytotoxicity against human FADD-deficient Jurkat I 2.1 cells assessed as reduction in cell viability at >10 uM measured after 24 hrs by MTS assay
Type: cell-based
Conditions: jurkat i 2.1, 24 h
For `O=[N+]([O-])c1ccc2nc(NC3CCCCC3)[nH]c2c1`, the Activity was “Toxic”.
For `O=[N+]([O-])c1ccc2nc(Nc3ccccc3)[nH]c2c1`, the Activity was “Toxic”.
With `CC(C)CNc1nc2ccc([N+](=O)[O-])cc2[nH]1` the Activity was “Toxic”.

Test system: Jurkat
Assay: Protection against staurosporine-induced apoptosis in human Jurkat assessed as increase in cell viability at 20 uM measured after 24 hrs by MTS assay
Type: functional, cell-based
Conditions: not given
In the case of `CC(C)[C@H](NC(=O)OCc1ccccc1)C(=O)N[C@@H](C)C(=O)N[C@@H](CC(=O)O)C(=O)CF` (Cbz-Val-Ala-Asp-CH2F), the Activity is reported as “inactive”.

Test system: Jurkat
Assay: Protection against TRAIL-induced apoptosis in human Jurkat assessed as increase in cell viability at 20 uM measured after 24 hrs by MTS assay
Type: functional, cell-based
Conditions: not given
In the case of `CC(C)[C@H](NC(=O)OCc1ccccc1)C(=O)N[C@@H](C)C(=O)N[C@@H](CC(=O)O)C(=O)CF` (Cbz-Val-Ala-Asp-CH2F), the Activity is reported as “inactive”.

Molecular target: T1, Receptor-interacting serine/threonine-protein kinase 1 (Homo sapiens) (UniProt Q13546)
T1 sequence (whole entry): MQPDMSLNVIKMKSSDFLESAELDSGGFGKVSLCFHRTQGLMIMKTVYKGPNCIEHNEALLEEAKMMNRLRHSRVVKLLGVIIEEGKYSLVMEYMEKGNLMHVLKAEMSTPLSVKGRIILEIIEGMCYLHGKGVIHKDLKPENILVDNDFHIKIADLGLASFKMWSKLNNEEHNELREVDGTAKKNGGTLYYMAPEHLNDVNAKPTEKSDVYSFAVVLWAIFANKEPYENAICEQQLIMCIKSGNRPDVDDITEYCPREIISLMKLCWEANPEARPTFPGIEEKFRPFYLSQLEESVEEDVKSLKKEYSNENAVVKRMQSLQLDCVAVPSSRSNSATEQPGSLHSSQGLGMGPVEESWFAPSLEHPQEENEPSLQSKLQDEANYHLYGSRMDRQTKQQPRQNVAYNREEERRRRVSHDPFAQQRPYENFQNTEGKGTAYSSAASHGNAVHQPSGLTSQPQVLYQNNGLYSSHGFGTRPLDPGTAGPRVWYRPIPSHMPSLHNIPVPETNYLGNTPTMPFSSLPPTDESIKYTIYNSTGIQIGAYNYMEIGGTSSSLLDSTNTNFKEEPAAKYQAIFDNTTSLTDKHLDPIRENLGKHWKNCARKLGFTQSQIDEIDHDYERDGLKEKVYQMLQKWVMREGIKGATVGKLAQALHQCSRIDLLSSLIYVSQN
Assay: Inhibition of RIPK1 in human FADD-deficient Jurkat I 2.1 cells assessed as protection against TNFalpha-induced necroptosis by measuring remaining viable cells at 10 uM measured after 24 hrs by MTS assay relative to TNFalpha
Type: cell-based
Conditions: not given
In short: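 FADD-deficient Jurkat cells co-treated 24 h with 10 ng/ml human recombinant TNF-α and 10 μM compound; MTS viability normalized to DMSO control (100%); protection delta = viability with TNF-α plus compound minus viability with TNF-α alone (negative if toxic); n = 3.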
Work on `CCNC(=O)CNc1nc2ccc([N+](=O)[O-])cc2[nH]1` yielded an Activity of 1.9%.
`CCCCCCNc1nc2ccc([N+](=O)[O-])cc2[nH]1` showed an Activity of 23.6%.
For `CCNc1nc2ccc(-c3ccccc3Cl)cc2[nH]1`, the Activity was 4.9%.
With `COCCNc1nc2ccc([N+](=O)[O-])cc2[nH]1` the Activity was 5.6%.
`Oc1ccc(-c2cc3cccnc3[nH]2)cc1` gave an Activity of 57.9%.
`CCCCNc1nc2ccc(-n3cnnn3)cc2[nH]1` gave an Activity of -1.32%.
`CC(C)Nc1nc2ccc([N+](=O)[O-])cc2[nH]1` showed an Activity of 16.2%.
In the case of `CCCCNc1nc2ccc(C(=O)NCCCc3ccccc3)cc2[nH]1`, the Activity is reported as -3.6%.
With `CCNc1nc2ccc([N+](=O)[O-])cc2[nH]1` the Activity was 6.4%.
With `CN(C)c1ccc(Nc2nc3ccc([N+](=O)[O-])cc3[nH]2)cc1` the Activity was 14%.
In the case of `CCCCCCCCNc1nc2ccc([N+](=O)[O-])cc2[nH]1`, the Activity is reported as 6.4%.
Work on `C#Cc1ccc2nc(NCCCC)[nH]c2c1` yielded an Activity of -21.3%.
With `CCCCNc1nc2cccc(C(=O)OC)c2[nH]1` the Activity was 29.2%.
Compound `O=[N+]([O-])c1ccc2nc(NCc3ccccc3)[nH]c2c1` has an Activity of 9%.
`CCNc1nc2ccc(Br)cc2[nH]1` gave an Activity of 10.4%.
`O=C(Nc1nc2ccc([N+](=O)[O-])cc2[nH]1)c1ccccc1` showed an Activity of -21.3%.
Work on `C=CCNc1nc2ccc([N+](=O)[O-])cc2[nH]1` yielded an Activity of 4.7%.
Work on `CCCCNc1nc2cccc([N+](=O)[O-])c2[nH]1` yielded an Activity of 1.2%.
In the case of `CCCCNc1nc2ccc(I)cc2[nH]1`, the Activity is reported as -16.3%.
In the case of `CCCCNc1nc2ccc(-c3cn(Cc4ccccc4)nn3)cc2[nH]1`, the Activity is reported as -10.5%.
Compound `CCCCNc1nc2ccc(-c3cccc([N+](=O)[O-])c3)cc2[nH]1` has an Activity of -20.6%.
`CCCCNc1nc2ccc(C(=O)OC)cc2[nH]1` gave an Activity of 2.9%.
With `CCCCNc1nc2ccc(-c3cccs3)cc2[nH]1` the Activity was -20.5%.
`O=[N+]([O-])c1cccc2nc(NC3CCCCC3)[nH]c12` gave an Activity of 13%.
`O=[N+]([O-])c1cccc2nc(Nc3ccccc3)[nH]c12` showed an Activity of 0%.
`C#CCNc1nc2ccc([N+](=O)[O-])cc2[nH]1` gave an Activity of 3.4%.
`O=[N+]([O-])c1ccc2nc(NC3CCCCC3)[nH]c2c1` showed an Activity of 68.1%.
For `O=[N+]([O-])c1ccc2nc(Nc3ccc(C(F)(F)F)cc3)[nH]c2c1`, the Activity was -30.8%.
`O=[N+]([O-])c1ccc2sc(Cl)nc2c1` showed an Activity of 0.1%.
Compound `CCNc1nc2ccc(-c3cccc(OC)c3)cc2[nH]1` has an Activity of -12.8%.
For `CCCCNc1nc2ccc(C(=O)NCc3ccccc3)cc2[nH]1`, the Activity was 5%.
With `COC(=O)c1cccc2nc(NC3CCCCC3)[nH]c12` the Activity was 21.7%.
Work on `N#Cc1ccc(Nc2nc3ccc([N+](=O)[O-])cc3[nH]2)cc1` yielded an Activity of -31.4%.
In the case of `O=[N+]([O-])c1ccc2nc(Nc3ccccc3)[nH]c2c1`, the Activity is reported as 41.9%.
`CCOC(=O)CNc1nc2ccc([N+](=O)[O-])cc2[nH]1` gave an Activity of 15.3%.
For `CCCCNC(=O)CNc1nc2ccc([N+](=O)[O-])cc2[nH]1`, the Activity was 4.6%.
`CCCCNc1nc2ccc([N+](=O)[O-])cc2s1` gave an Activity of 28%.
`CCCNc1nc2ccc([N+](=O)[O-])cc2[nH]1` showed an Activity of 20%.
`CCCCNc1nc2cc(C(F)(F)F)cc(Br)c2[nH]1` gave an Activity of 23.7%.
Work on `CCCCNc1nc2ccc(Br)cc2[nH]1` yielded an Activity of 7.3%.
In the case of `CCCCNc1nc2ccc(-c3cccc(OC)c3)cc2[nH]1`, the Activity is reported as -16.8%.
`O=[N+]([O-])c1ccc2nc(Nc3ccc(Br)cc3)[nH]c2c1` gave an Activity of -6.1%.
In the case of `CCCCNc1nc2ccc(C#N)cc2[nH]1`, the Activity is reported as 6.3%.
With `O=[N+]([O-])c1ccc(Nc2nc3ccc([N+](=O)[O-])cc3[nH]2)cc1` the Activity was 3.6%.
Work on `CC(C)Nc1nc2cccc([N+](=O)[O-])c2[nH]1` yielded an Activity of 1%.
Work on `O=[N+]([O-])c1cccc2nc(NCc3ccccc3)[nH]c12` yielded an Activity of 5.1%.
`CCCCNc1nc2ccc(C#C[Si](C)(C)C)cc2[nH]1` showed an Activity of -18.5%.
In the case of `CCNc1nc2ccc(-c3cccc([N+](=O)[O-])c3)cc2[nH]1`, the Activity is reported as -19.4%.
Compound `Clc1ccc2nc(NC3CCCCC3)[nH]c2c1` has an Activity of 38.2%.
`CCCCNc1nc2ccc(C(=O)NCCc3ccccc3)cc2[nH]1` gave an Activity of 2.6%.
For `Cc1ccc2nc(NC3CCCCC3)[nH]c2c1`, the Activity was 7%.
With `COCCNc1nc2cccc([N+](=O)[O-])c2[nH]1` the Activity was -2.3%.
`Brc1ccc2nc(NC3CCCCC3)[nH]c2c1` showed an Activity of 43.7%.
`CC(C)CNc1nc2ccc([N+](=O)[O-])cc2[nH]1` showed an Activity of 53.7%.
